We go through eight compounds from ChEMBL document CHEMBL4145612, “Phenolic Constituents Isolated from the Twigs of Cinnamomum cassia and Their Potential Neuroprotective Effects” (J Nat Prod, 2018).

This assay concerns SH-SY5Y. Description: Neuroprotective activity against tunicamycin-induced cell death in human SH-SY5Y cells pretreated for 6 hrs followed by tunicamycin addition measured after 48 hrs by MTT assay. The assay is classed as functional, cell-based. In outline: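 SH-SY5Y cells grown in DMEM/High Glucose:F12 (1:1) with 10% FBS at 37 °C, 5% CO2, seeded 4 × 10^3/well and left 12 h. Compounds given at 25, 50 and 100 μM for 6 h, then tunicamycin added for 48 h. Medium replaced; MTT 0.5 mg/mL final, 4 h at 37 °C; absorbance 570 nm. Salubrinal 40 μM as positive control; three independent experiments, means ± SEM; EC50 derived.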
(Tetrazolium assays rely on reduction of a dye to a coloured formazan, in cell work by metabolically active cells.)
For the compound `COc1cc([C@H](OC)[C@@H]2CO[C@@H](c3cc(OC)c(O)c(OC)c3)[C@@H]2COC(C)=O)cc(OC)c1O`, the Activity result was “Dose-dependent effect” and the EC50 is 21 to 75 µM.

For `OC[C@H]1O[C@@H](OC/C=C/c2ccccc2)[C@H](O)[C@@H](O)[C@@H]1O`, the Activity entry was “Dose-dependent effect” and the EC50 is 21 to 75 µM.

Consider `O=C1OC[C@@H](c2ccc(O)c(O)c2)[C@@H]1c1ccc(O)cc1`, for which the Activity entry was “Dose-dependent effect” and the concentration for a half-maximal effect (EC50) fell in the range of 21 to 75 µM.

On to `COc1ccc([C@@H]2C(=O)OC[C@H]2c2ccc3c(c2)OCO3)cc1`, for which the Activity result is “Dose-dependent effect” and the half-maximal effective concentration (EC50) was 21 to 75 µM.

Consider `O=C(CCc1ccccc1)OC/C=C/c1ccccc1`, for which the Activity result was “Dose-dependent effect” and the EC50 is 21 to 75 µM.

In the case of `COc1ccc([C@@H]2C(=O)OC[C@H]2c2ccc(O)c(OC)c2)cc1`, the Activity entry was “Dose-dependent effect” and the EC50 is 21 to 75 µM.

Consider `C=CCc1cc(O)c(-c2c(OC)cc([C@H]3OO[C@H]3CO)cc2OC)c(OC)c1`, for which the Activity result is “Dose-dependent effect” and the EC50 was 21 to 75 µM.

`C=CCc1cc(O)c(-c2c(OC)cc([C@@H]3OO[C@@H]3CO)cc2OC)c(OC)c1`: the Activity result is “Dose-dependent effect” and the EC50 is 21 to 75 µM.

A word on the EC50: it is the concentration that produces a half-maximal response.
